Activity calls are given as the source filed them. The calls are words filed in the database; no cut-off is given here.
Tests used:
[1] = molecular target: T1, DNA topoisomerase 1 (Homo sapiens) (UniProt P11387); assay: Inhibition of topoisomerase 1 catalytic activity assessed as relaxation of supercoiled plasmid DNA at 100 uM after 30 mins by agarose gel electrophoresis
T1 sequence (whole entry): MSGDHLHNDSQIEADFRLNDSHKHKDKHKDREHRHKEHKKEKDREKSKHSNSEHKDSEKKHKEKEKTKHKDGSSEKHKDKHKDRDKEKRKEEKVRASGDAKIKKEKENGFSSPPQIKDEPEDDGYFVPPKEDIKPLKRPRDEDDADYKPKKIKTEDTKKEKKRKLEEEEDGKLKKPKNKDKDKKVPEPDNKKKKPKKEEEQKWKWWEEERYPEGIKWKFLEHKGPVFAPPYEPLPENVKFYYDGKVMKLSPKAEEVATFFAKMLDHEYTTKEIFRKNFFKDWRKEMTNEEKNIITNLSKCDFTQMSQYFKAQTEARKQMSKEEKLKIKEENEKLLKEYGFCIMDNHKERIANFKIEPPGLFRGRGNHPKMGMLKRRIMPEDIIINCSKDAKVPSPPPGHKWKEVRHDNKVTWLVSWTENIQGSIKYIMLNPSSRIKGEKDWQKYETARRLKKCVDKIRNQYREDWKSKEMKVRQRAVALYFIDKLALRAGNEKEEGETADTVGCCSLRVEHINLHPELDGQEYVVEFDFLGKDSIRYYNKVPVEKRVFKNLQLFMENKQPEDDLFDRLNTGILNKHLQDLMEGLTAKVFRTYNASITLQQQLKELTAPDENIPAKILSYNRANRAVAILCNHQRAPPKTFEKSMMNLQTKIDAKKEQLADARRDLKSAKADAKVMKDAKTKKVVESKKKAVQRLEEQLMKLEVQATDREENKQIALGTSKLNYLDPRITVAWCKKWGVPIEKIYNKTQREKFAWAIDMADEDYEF
Outline: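 Compound at 100 µM final with topoisomerase I (2U), 37 °C 30 min. Stopped with 1% SDS, proteinase K digestion, 1% agarose TAE gel, ethidium bromide stain, imaging quantitation. Scored 0 to 3+ against camptothecin.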

[2] = system: HL-60(TB); assay: Cytotoxicity against human HL-60(TB) cells assessed as cell growth at 10 uM; assay type: functional; details: read-out: Activity
Outline: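 Single-dose screen run externally by the NCI Developmental Therapeutics Program across its 60 human tumour cell line panel. Compound tested at 10 µM.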

[3] = system: A549; assay: Cytotoxicity against human A549 cells assessed as cell growth at 10 uM; assay type: functional; details: read-out: Activity
Outline: (§1)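 Single-dose screen at 10 µM against the 60 human cell line panel, run by the NCI Developmental Therapeutics Program and scored as cell growth.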

[4] = system: HOP-92; assay: Cytotoxicity against human HOP92 cells assessed as cell growth at 10 uM; assay type: functional; details: read-out: Activity; outline: as §1
[5] = system: NCI-H460; assay: Cytotoxicity against human NCI-H460 cells assessed as cell growth at 10 uM; assay type: functional; details: read-out: Activity; outline: as §1
[6] = system: COLO 205; assay: Cytotoxicity against human COLO205 cells assessed as cell growth at 10 uM; assay type: functional; details: read-out: Activity; outline: as §1
[7] = system: HCC 2998; assay: Cytotoxicity against human HCC2998 cells assessed as cell growth at 10 uM; assay type: functional; details: read-out: Activity; outline: as §1
[8] = system: HCT-15; assay: Cytotoxicity against human HCT15 cells assessed as cell growth at 10 uM; assay type: functional; details: read-out: Activity; outline: as §1
[9] = system: KM12; assay: Cytotoxicity against human KM12 cells assessed as cell growth at 10 uM; assay type: functional; details: read-out: Activity; outline: as §1
[10] = system: SW-620; assay: Cytotoxicity against human SW620 cells assessed as cell growth at 10 uM; assay type: functional; details: read-out: Activity
[11] = system: SF-268; assay: Cytotoxicity against human SF268 cells assessed as cell growth at 10 uM; assay type: functional; details: read-out: Activity; outline: as §1
[12] = system: Malme-3M; assay: Cytotoxicity against human MALME-3M cells assessed as cell growth at 10 uM; assay type: functional; details: read-out: Activity; outline: as §1
[13] = system: M14; assay: Cytotoxicity against human M14 cells assessed as cell growth at 10 uM; assay type: functional; details: read-out: Activity; outline: as §1
[14] = system: MDA-MB-435; assay: Cytotoxicity against human MDA-MB-435 cells assessed as cell growth at 10 uM; assay type: functional; details: read-out: Activity; outline: as §1
[15] = system: UACC-257; assay: Cytotoxicity against human UACC257 cells assessed as cell growth at 10 uM; assay type: functional; details: read-out: Activity
[16] = system: NCI/ADR-RES; assay: Cytotoxicity against human NCI/ADR-RES cells assessed as cell growth at 10 uM; assay type: functional; details: read-out: Activity; outline: as §1
[17] = system: CAKI-1; assay: Cytotoxicity against human Caki1 cells assessed as cell growth at 10 uM; assay type: functional; details: read-out: Activity; outline: as §1
[18] = system: T47D; assay: Cytotoxicity against human T47D cells assessed as cell growth at 10 uM; assay type: functional; details: read-out: Activity

## C=C(C)[C@@H]1CC[C@]2(C(O)=S)CC[C@]3(C)[C@H](CC[C@@H]4[C@@]5(C)CC[C@H](O)C(C)(C)[C@@H]5CC[C@]43C)[C@@H]12
[1]
  inhibition: inactive
[2]
  growth at 10 µM: 134%
[3]
  growth at 10 µM: 93%
[4]
  growth at 10 µM: 158%
[5]
  growth at 10 µM: 109%
[6]
  growth at 10 µM: 129%
[7]
  growth at 10 µM: 128%
[8]
  growth at 10 µM: 104%
[9]
  growth at 10 µM: 84.7%
[10]
  growth at 10 µM: 92.2%
[11]
  growth at 10 µM: 92.7%
[12]
  growth at 10 µM: 102%
[13]
  growth at 10 µM: 96%
[14]
  growth at 10 µM: 91.3%
[15]
  growth at 10 µM: 105%
[16]
  growth at 10 µM: 113%
[17]
  growth at 10 µM: 100%
[18]
  growth at 10 µM: 98.5%
